From ChEMBL document CHEMBL5143667, “Identification of Aloe-derived natural products as prospective lead scaffolds for SARS-CoV-2 main protease (Mpro) inhibitors” (Bioorg Med Chem Lett, 2022)
pIC50: −log10 of the molar value. Square brackets hold non-standard residues; d marks the D form. Peptide text beside a SMILES is read from it. * marks the point of attachment. Nle = CCCC[C@H](N)C(=O)O; Cbz = O=C(OCc1ccccc1)*

Key:
[1] = biological target: Replicase polyprotein 1ab (Severe acute respiratory syndrome coronavirus 2) (UniProt P0DTD1); experiment: Inhibition of SARS-CoV-2 main protease expressed in Escherichia coli using DABCYL-KTSAVLQ1SGFRKM-E(EDANS)-NH2 peptide as substrate at 100 uM incubated for 30 mins by FRET based assay relative to control
Method in brief: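 Started by adding substrate–inhibitor mix to enzyme. Ex 360/Em 460 nm every 2.5 min for 1 h. Initial velocity from first 20 min, substrate background subtracted, % inhibition vs DMSO control. Triplicate, mean ± SD.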

[2] = biological target: Replicase polyprotein 1ab (Severe acute respiratory syndrome coronavirus 2, UniProt P0DTD1); experiment: Inhibition of SARS-CoV-2 main protease expressed in Escherichia coli using DABCYL-KTSAVLQ1SGFRKM-E(EDANS)-NH2 peptide as substrate incubated for 30 mins by FRET based assay
Method in brief: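 Same FRET set-up with varied inhibitor concentrations: 50 nM Mpro, 10 μM substrate, Tris-HCl/NaCl/EDTA/DTT buffer, pH 7.3, room temperature, read every 2.5 min for 1 h. Initial slopes from first 20 min, % inhibition vs DMSO. IC50 by nonlinear regression, three-parameter dose–response inhibition model. Triplicates, mean ± SD.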

Compound | inhibition [1] [%] | pIC50 [2]
CC(=O)O/N=C1\C(=O)N(Cc2cc(Cl)ccc2Cl)c2ccc(Cl)cc21 | 61.4 | 
CCCCCCCCCCCCCCCc1cccc(O)c1C(=O)O [ANACARDIC ACID] | 96.1 | 5.17
Cc1cc(C(=O)CN2CCCC2)c(C)n1-c1ccc(F)cc1 | 54.8 | 
CC(NC(=O)[C@H](Cc1ccccc1)NC(=O)OCc1ccccc1)C(=O)CF (stereo partly specified) | 90.1 | 
CCOC(=O)C[C@H](NC(=O)[C@@H](NC(=O)[C@H](CCC(=O)OC)NC(=O)[C@H](CC(=O)OCC)NC(=O)OCc1ccccc1)C(C)C)C(=O)CF | 100 | 
CC(=O)N[C@@H](CC(C)C)C(=O)N[C@@H](CC(C)C)C(=O)N[C@H](C=O)CCCNC(=N)N | 59 | 
CC(C)(C)C1NC(=O)O[C@@H]2CCC[C@H]2OC/C=C/C(F)(F)c2nc3ccccc3nc2O[C@@H]2C[C@@H](C(=O)N[C@]3(C(=O)NS(=O)(=O)C4(C)CC4)C[C@H]3C(F)F)N(C2)C1=O (stereo partly specified) | 51.7 | 
O=C(O)/C(S)=C/c1c[nH]c2ccc(F)cc12 | 71.5 | 
CCCC[C@@H](C=O)NC(=O)[C@H](CC(C)C)NC(=O)OCc1ccccc1 | 97.2 | 
CC(C)C[C@H](NC(=O)[C@H](Cc1ccccc1)C[C@@H](O)[C@H](Cc1ccccc1)NC(=O)OC(C)(C)C)C(=O)N[C@@H](Cc1ccccc1)C(N)=O | 65 | 
Cc1coc2c1C(=O)C(=O)c1c-2ccc2c1CCCC2(C)C | 53.9 | 
CCCC(NC(=O)C(CC(C)C)NC(=O)OCc1ccccc1)C(=O)C(=O)NCc1ccccn1 (stereo unspecified) | 98.3 | 
C=C[C@H]1C[C@]1(NC(=O)[C@@H]1C[C@@H](Oc2ncc(OC)c3ccc(Cl)cc23)CN1C(=O)[C@@H](NC(=O)OC(C)(C)C)C(C)(C)C)C(=O)NS(=O)(=O)C1CC1 | 49.4 | 
Cc1c(O)cccc1C(=O)N[C@@H](CSc1ccccc1)[C@H](O)CN1C[C@H]2CCCC[C@H]2C[C@H]1C(=O)NC(C)(C)C | 56.1 | 
CC(NC(=O)Cc1cc(F)cc(F)c1)C(=O)NC1C(=O)N(C)c2ccccc2-c2ccccc21 (stereo unspecified) | 53.8 | 
CC(C)C[C@@H](C=O)NC(=O)[C@H](CC(C)C)NC(=O)[C@H](CC(C)C)NC(=O)OCc1ccccc1 (Cbz-Leu-Leu-Leu-aldehyde) | 99 | 
CSCC[C@@H](C=O)NC(=O)[C@H](CC(C)C)NC(=O)[C@H](CC(C)C)NC(C)=O (Ac-Leu-Leu-Met-aldehyde) | 99.8 | 
CCC[C@H](NC(=O)[C@@H]1[C@H]2CCC[C@H]2CN1C(=O)[C@@H](NC(=O)[C@@H](NC(=O)c1cnccn1)C1CCCCC1)C(C)(C)C)C(=O)C(=O)NC1CC1 | 88.8 | 
O=C1CC(=O)c2c(Cl)c(Cl)c(Cl)c(Cl)c21 | 94.2 | 3.86
CC(C)(C)NC(=O)N[C@H](C(=O)N1C[C@H]2[C@@H]([C@H]1C(=O)NC(CC1CCC1)C(=O)C(N)=O)C2(C)C)C(C)(C)C (stereo partly specified) | 97.4 | 
CC(=O)Cc1cc(=O)c2c(C)cc(O)c([C@@H]3O[C@H](CO)[C@@H](O)[C@H](O)[C@H]3O)c2o1 | 80.1 | 4.41
CCCC[C@@H](C=O)NC(=O)[C@H](CC(C)C)NC(=O)[C@H](CC(C)C)NC(C)=O (Ac-Leu-Leu-[Nle]-aldehyde) | 95.2 | 
CC1=C(O)C(=O)C=C2C1=CC=C1[C@@]2(C)CC[C@@]2(C)[C@@H]3C[C@](C)(C(=O)O)CC[C@]3(C)CC[C@]12C | 57.7 | 
Cn1cc(/C=C/C(=O)c2cccc(F)c2)cc1/C=C/C(=O)NO | 51.4 | 
COc1cc(C)c2c(=O)cc(CC(C)=O)oc2c1[C@@H]1O[C@H](CO)[C@@H](O)[C@H](O)[C@H]1OC(=O)/C=C/c1ccc(O)cc1 | 60.5 | 
Nc1ccccc1NC(=O)c1ccc(CNc2nccc(-c3cccnc3)n2)cc1 | 66.7 | 
COc1cc(C)c2c(=O)cc(C[C@@H](C)O)oc2c1[C@@H]1O[C@H](CO)[C@@H](O)[C@H](O)[C@H]1OC(=O)/C=C/c1ccc(O)cc1 | 72.6 | 3.90
